# Measurements from different studies.
# Each line is one published result; the experiments were not run side by side.
# Target: Insulin receptor (INSR, Homo sapiens, UniProt P06213)
Structure (SMILES),observed,technique,concentration,remaining binding
CN([C@@H]1CCc2c(CC(=O)O)c3ccccc3n2C1)S(=O)(=O)c1ccc(F)cc1,cell-free assay,competition with immobilised ligand,1 µM,100%
c1cnn2ncc(-c3ccnc(N4CCC45COC5)n3)c2c1,binding,,1 µM,73%
O=C(c1ccc(Nc2ncc(Cl)c(-c3ccc(Cl)s3)n2)cc1)N1CCC(N2CCCC2)CC1,binding,competition with immobilised ligand,1 µM,2.3%
CC(C)(C)c1ccc(-c2nc(CBr)nn2-c2cccc(O)c2)cc1,cell-free assay,competition with immobilised ligand,10 µM,93%
COc1cnc(Nc2cccc(S(N)(=O)=O)c2)nc1N1CCN(c2ccccc2)CC1,binding,competition with immobilised ligand,1 µM,81%
O=C(Nc1c[nH]nc1C(=O)NC1CCNCC1)c1cc(F)cc(F)c1,binding,competition with immobilised ligand,1 µM,100%
CCS(=O)(=O)c1cc2cc(C[C@](O)(CC(C)(C)c3ccc(F)cc3C(N)=O)C(F)(F)F)[nH]c2cn1,cell-free assay,competition with immobilised ligand,1 µM,94%
N[C@H]1CCN(c2nccc(-c3cnn4ncccc34)n2)C1,binding,,1 µM,85%
Nc1c(C(=O)NCc2ccc(C(=O)NCCCC3CCCCC3)cc2)cnn1-c1ccccc1,cell-free assay,competition with immobilised ligand,0.1 µM,100%
c1cncc(-c2cccc(Nc3nccc(NC4CCCCC4)n3)c2)c1,binding,competition with immobilised ligand,10 µM,27%
F[C@@H]1CCN(c2nccc(-c3cnn4ncccc34)n2)C1,binding,,1 µM,91%
CN(C)C(=O)Cn1cc(-c2nc(C3(c4ccc(-c5cnc(N)nc5)cc4)CC3)no2)cn1,cell-free assay,competition with immobilised ligand,1 µM,90%
O=C(NCCCN1CCOCC1)c1ccc(Nc2ncc(Cl)c(-c3ccc(Cl)s3)n2)cc1,binding,competition with immobilised ligand,1 µM,29%
Cc1cnn2ncc(-c3ccnc(N(C)C)n3)c2c1,binding,,1 µM,68%
CC(=O)C1=C(C)N(c2cccc(C(F)(F)F)c2)C(=O)N[C@@H]1c1ccc(C#N)nc1,cell-free assay,competition with immobilised ligand,1 µM,89.3%
C=CC(=O)N1CCC(C(=O)NCC(=O)N2CCN(c3nc(-c4cnc(N)nc4C(F)F)nc(N4CCOCC4)n3)CC2)CC1,binding,competition with immobilised ligand,1 µM,99%
COc1ncc2cc3ccccc3nc2c1C#N,cell-free assay,competition with immobilised ligand,5 µM,100%
O=C(c1ccc(Nc2ncc(Cl)c(-c3cc4ccccc4s3)n2)cc1)N1CCC(N2CCCC2)CC1,binding,competition with immobilised ligand,1 µM,6.1%
CN(C)c1nccc(-c2cnc3ncccn23)n1,binding,,1 µM,70%
FC(F)(F)Oc1cccc(-c2cnc3ccc(-c4ccncc4)nn23)c1,cell-free assay,competition with immobilised ligand,5 µM,88%
CN(C)c1ncnc(-c2ccc3nc(Nc4cc(CN5CCN(C(=O)CC(F)(F)F)CC5)ccn4)[nH]c3c2)c1Cl,cell-free assay,competition with immobilised ligand,1 µM,100%
C[C@@H]1CN(c2ccc3ncc(-c4ccc5[nH]nc(C6CC6)c5c4)n3n2)C[C@H](C)O1,binding,competition with immobilised ligand,50 nM,100%
C[C@H]1CCN(c2nccc(-c3cnn4ncccc34)n2)C1,binding,,1 µM,69%
Cc1cc(NC(=O)c2cccc(S(F)(F)(F)(F)F)c2)cc(-n2ccn3nc(-c4cccnc4)cc23)c1,cell-free assay,competition with immobilised ligand,1 µM,100%
Nc1ncc2c(n1)-c1c([nH]c3ccc(C#CC4CC4)cc13)CCCC2,binding,competition with immobilised ligand,1 µM,80%
